TRPC6 activator = mouse TRPC6 channel activators, primary screen, cell-based, HEK293, membrane potential dye; Short transient receptor potential channel 6 (Mus musculus), Q61143; HEK293-TRPC6 membrane potential dye fluorescence; active compounds read high; B-score at 10 µM; 310,000 compounds, 0.13% hits; AID 2550, 2010;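 active means B-score of the integrated fluorescence ratio above library mean plus 3 SD, and starting fluorescence ratio within library mean plus 5 SD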;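 further: higher score means more depolarization so channel activation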
TRPC4 block = inhibitors of mouse TRPC4 channel, primary screen, Fluo4 calcium, HEK293 TRPC4beta/mu-opioid cells; DAMGO-evoked Fluo4 calcium flux; active compounds read low; B-score at 10 µM; 300,000 compounds, 0.39% hits; AID 2247, 2010;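 active means B-score over 3 SD under the library average, no early fluorescence shift, positive overall ratio signal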
Target sequence (Q9QUQ5 whole entry, looked up): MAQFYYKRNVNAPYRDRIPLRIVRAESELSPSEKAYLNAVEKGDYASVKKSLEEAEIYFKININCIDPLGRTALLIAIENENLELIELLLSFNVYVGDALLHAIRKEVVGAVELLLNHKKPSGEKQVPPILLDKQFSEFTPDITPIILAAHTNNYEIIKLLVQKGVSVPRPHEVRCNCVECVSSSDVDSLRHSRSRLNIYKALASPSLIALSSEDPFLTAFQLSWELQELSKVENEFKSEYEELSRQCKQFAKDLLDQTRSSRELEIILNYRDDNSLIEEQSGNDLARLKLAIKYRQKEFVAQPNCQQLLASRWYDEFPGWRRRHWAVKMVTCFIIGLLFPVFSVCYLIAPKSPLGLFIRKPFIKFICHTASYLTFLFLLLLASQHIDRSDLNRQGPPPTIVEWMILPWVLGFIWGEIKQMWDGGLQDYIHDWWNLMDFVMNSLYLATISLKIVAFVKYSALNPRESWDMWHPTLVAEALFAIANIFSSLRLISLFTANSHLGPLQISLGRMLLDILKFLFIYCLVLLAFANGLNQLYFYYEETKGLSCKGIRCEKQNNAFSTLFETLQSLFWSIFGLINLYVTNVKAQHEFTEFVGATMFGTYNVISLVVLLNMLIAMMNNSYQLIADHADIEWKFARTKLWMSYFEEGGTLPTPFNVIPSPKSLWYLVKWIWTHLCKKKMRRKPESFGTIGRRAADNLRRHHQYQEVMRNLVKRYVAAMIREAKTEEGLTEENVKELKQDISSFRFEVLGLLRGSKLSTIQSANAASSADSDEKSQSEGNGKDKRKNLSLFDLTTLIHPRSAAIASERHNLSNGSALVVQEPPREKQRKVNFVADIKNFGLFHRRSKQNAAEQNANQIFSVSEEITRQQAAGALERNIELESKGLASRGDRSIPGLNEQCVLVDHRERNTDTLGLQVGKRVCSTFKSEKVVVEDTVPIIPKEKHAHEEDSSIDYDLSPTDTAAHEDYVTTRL
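Test system – stable TRPC4beta/mu-opioid receptor HEK293 cells · Probe or stimulus – DAMGO, a submaximal dose followed by a maximal one · Dosing – one concentration per compound · Signal – Fluo4 calcium fluorescence by kinetic imaging, 5 s 1 Hz baseline · Evaluation – per-well B score of integrated baseline-normalized Fluo4 ratio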
TRPC4 potent = positive allosteric modulators of TRPC4, primary screen, cell-based, mouse TRPC4beta, HEK293 mu-opioid, Fluo-4 calcium. Short transient receptor potential channel 4 (Mus musculus), Q9QUQ5. AID 2227, 2009. 310,000 compounds, 0.42% hits. DAMGO EC20, Fluo-4 Ca2+ flux; active compounds read high. B-score at 10 µM;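 active means B-score of calcium response area above 5 SD of library B-scores, with initial fluorescence ratio within 5 SD of library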;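 further: B-score of integrated fluorescence ratio over time as area under calcium response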
TRPC6 inh = mouse TRPC6 channel inhibitors, primary screen, cell-based, HEK293, membrane potential dye; ACh-evoked depolarization; active compounds read low; B-score at 10 µM; Short transient receptor potential channel 6 (Mus musculus), Q61143; 310,000 compounds, 1.1% hits;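 active means B-score under library mean minus 3 SD, initial fluorescence not abnormally high, positive integrated signal ratio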;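 further: B-score derived from integrated fluorescence ratio over the kinetic read; more negative B-score means stronger inhibition of depolarization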
TRPC4 agonist = activators of mouse TRPC4 channel, primary screen, Fluo4 calcium, HEK293 TRPC4beta/mu-opioid cells. Fluo4 calcium fluorescence; active compounds read high. B-score at 10 µM. 310,000 compounds, 0.49% hits;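 active means B-score above 5 SD of library B-scores, and initial fluorescence ratio not above library mean plus 5 SD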;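 further: positive B-score marks a calcium rise read as TRPC4 activation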
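Material: TRPC4beta and mu-opioid receptor HEK293 stable cells | Incubation: 45 min room-temperature Fluo4 loading, 110 s read | Detection: Kinetic Fluo4 calcium fluorescence | Measure: Integrated baseline-normalised fluorescence ratio, converted to per-well B score | Benchmarks: Low control buffer alone, high control maximal DAMGO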
TRPC4 spec 2 = mouse TRPC4 off-target activity of TRPC6 inhibitors, second screen | inhibition, % at 10 µM | HEK293 TRPC4/MOR, membrane potential dye fluorescence; channel activated by saturating DAMGO dose | AID 2776 | 920 compounds, 42% hits | shares compounds with TRPC6 inh;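 active means compounds whose fluorescence signal differed from control wells by over 3 SD, either direction, in both duplicate plates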
TRPC4 spec = mouse TRPC4 modulation by TRPC6 hits, confirmation, selectivity assay for TRPC6 inhibitor project, cell-based, HEK293 TRPC4/mu-opioid, membrane potential dye; membrane potential fluorescence; 920 compounds, 61% hits; AID 2777, 2010; shares compounds with TRPC6 inh; activity change, negative = inhibition, % at 10 µM;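 active means rise or fall in signal beyond 3 SD of buffer-only wells in both replicate plates, either sign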;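 further: integrated kinetic ratio of fluorescence range over baseline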
HEK293 MPD ctr 2-1 = nonspecific membrane potential effects, parental HEK293, confirmation, counter-screen for TRPC6 inhibitor project, cell-based, second counter screen; parental HEK293 membrane potential dye fluorescence; maximal acetylcholine challenge after compound addition; shares compounds with TRPC6 inh; 920 compounds, 31% hits; signal change vs control, % at 10 µM;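 active means membrane potential signal moving either way by over 3 SD of the maximum-effect control, in both duplicate plates, meaning non-specific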
HEK293 MPD ctr-1 = membrane potential modulation in parental HEK293, confirmation, counter-screen for TRPC6 inhibitor project, cell-based; shares compounds with TRPC6 inh; parental HEK293 membrane potential dye fluorescence; membrane potential signal change, % at 10 µM; 920 compounds, 60% hits; AID 2780, 2010;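 active means membrane potential signal shifting up or down by more than 3 SD of buffer-only wells, on both duplicate plates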
HEK293 MPD ctr-2 = parental HEK293 membrane potential modulation, confirmation, counter-screen for TRPC6 modulator project, cell-based; shares compounds with TRPC6 inh; membrane potential dye fluorescence; membrane potential signal change, % at 10 µM; 2,400 compounds, 51% hits; AID 488924, 2010;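 active means membrane potential signal moves up or down beyond 5 SD from buffer-only wells, on both duplicate plates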
HEK293 MPD ctr 2-2 = second check of TRPC6 modulator effects in parental HEK293 cells | 2,400 compounds, 14% hits | inhibition, % at 10 µM | shares compounds with TRPC6 inh | AID 488926 | membrane potential dye fluorescence; after compound, maximal acetylcholine stimulation;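 active means membrane potential signal drops by more than 5 SD from the mean control signal, in both duplicate plates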;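 further: plate controls were acetylcholine ECmax control wells for no effect and buffer only wells for full effect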
TRPC4 ctr mod = TRPC4 modulation by TRPC6 hit compounds, confirmation, selectivity assay for TRPC6 modulator project, cell-based, HEK293 TRPC4/mu-opioid, membrane potential dye, mouse | 2,400 compounds, 69% hits | AID 488927, 2010 | shares compounds with TRPC6 inh | membrane potential fluorescence | percent change from control (negative = decrease, positive = increase), % at 10 µM;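 active means membrane potential signal moved up or down beyond 5 SD of buffer control wells, in both duplicate plates, actives on both sides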;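 further: plate controls were assay buffer wells for no effect and DAMGO maximal-effect wells for full effect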
TRPC4/MOR inh 2 = second selectivity test of TRPC6 modulators against mouse TRPC4 | shares compounds with TRPC6 inh | AID 488928 | inhibition, % at 10 µM | 2,400 compounds, 55% hits | HEK293 TRPC4/mu-opioid, membrane potential dye fluorescence; stimulated with maximal-effect DAMGO;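 active means drop in membrane potential signal beyond 5 SD of the control wells in both duplicate plates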;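 further: TRPC4 counter screen for TRPC6 hits run under conditions tuned for TRPC6 not TRPC4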
TRPC6 inh conf = mouse TRPC6 channel inhibitors, confirmation, HEK293 cells, membrane potential dye, duplicate; shares compounds with TRPC6 inh; 3,300 compounds, 43% hits; AID 488960, 2010; inhibition, % at 10 µM; ACh-evoked depolarization;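 active means fluorescence ratio falls more than 5 SD below the full-stimulation control mean, in both duplicate runs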;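 further: integrated fluorescence ratio of peak minus minimum over baseline after agonist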
TRPC6 act confirm = mouse TRPC6 channel activators, confirmation, HEK293 cells, membrane potential dye, duplicate; shares compounds with TRPC6 inh; HEK293-TRPC6 membrane potential dye fluorescence, FDSS; activation, % at 10 µM; 2,800 compounds, 11% hits;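 active means ratio signal rise beyond 5 SD above unstimulated control wells' mean, seen in both duplicate runs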;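 further: plate controls were buffer EC0 wells for no effect and acetylcholine ECmax response for full effect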
* = called active by the depositor; i = inactive; nt = no result shown. Hits are enriched below; roughly 2.3% of the tested compounds scored in any of these assays.

SMILES | TRPC6 activator | TRPC4 block | TRPC4 potent | TRPC6 inh | TRPC4 agonist | HEK293 MPD ctr-2 | HEK293 MPD ctr 2-2 | TRPC4 ctr mod | TRPC4/MOR inh 2 | TRPC6 inh conf | TRPC6 act confirm | others
Cc1ccc2nc3c(cc(C(=O)NCCN4CCOCC4)c(=N)n3CCCN3CCOCC3)c(=O)n2c1 | i | i | i | -7.48* | i | nt | nt | nt | nt | 82.6%* | nt | TRPC4 spec 2=72.0%*;TRPC4 spec=i;HEK293 MPD ctr 2-1=-173.5%*;HEK293 MPD ctr-1=i
Cc1cc(Nc2cccc(Cl)c2)c2ccccc2n1 | i | i | i | i | i | nt | nt | nt | nt | nt | nt
CCCCNC(=O)CCn1nc(-c2ccccc2)c2ccccc2c1=O | i | i | i | -7.89* | i | nt | nt | nt | nt | i | nt | TRPC4 spec 2=i;TRPC4 spec=7.5%*;HEK293 MPD ctr 2-1=i;HEK293 MPD ctr-1=5.7%*
COc1ccc(S(=O)(=O)N2CCOC23CCN(S(=O)(=O)c2c(C)cc(C)cc2C)CC3)cc1 | i | i | i | i | i | nt | nt | nt | nt | nt | nt
COC(=O)C1Cc2ccccc2CN1S(=O)(=O)c1ccc(F)cc1 (configuration not stated) | i | i | i | i | i | nt | nt | nt | nt | nt | nt
COc1ccc(-c2nnc(N(C)C(=O)c3cccnc3)s2)cc1 | i | i | i | -5.21* | i | i | i | i | i | i | i
CN(C)C(C)(C)C#CC(O)(c1ccccc1)c1ccccc1 | i | i | i | -8.36* | i | nt | nt | nt | nt | 67.3%* | i | TRPC4 spec 2=i;TRPC4 spec=-0.1%*;HEK293 MPD ctr 2-1=11.0%*;HEK293 MPD ctr-1=4.5%*
NCCNC[C@@H]1COC2(CCCCCCCCCCC2)O1 | i | i | i | -6.92* | i | nt | nt | nt | nt | 61.8%* | i | TRPC4 spec 2=33.0%*;TRPC4 spec=1.8%*;HEK293 MPD ctr 2-1=i;HEK293 MPD ctr-1=7.8%*
COc1ccccc1NC(=O)Nc1ccc2c(c1)CCC2 | i | i | i | -5.02* | i | i | i | i | i | i | i
CCN(CC)c1cc(C)c2cc(NC(=O)CNC(C)=O)ccc2n1 | i | i | i | -5.65* | i | -161.0%* | 59.0%* | -27.5%* | 38.0%* | i | i
CCCOC1OC(=O)c2c1ccc(OC)c2OC (configuration not stated) | i | i | i | i | i | nt | nt | nt | nt | nt | nt
COCCn1c(=N)c(C(=O)NCCc2ccc(OC)cc2)cc2c(=O)n3cccc(C)c3nc21 | i | i | i | i | i | nt | nt | nt | nt | nt | nt
C=CCN(C(=O)CC(NC(C)=O)c1ccccc1)c1nc(-c2ccc(S(C)(=O)=O)cc2)cs1 (configuration not stated) | i | i | i | -6.48* | i | i | i | i | i | i | i
NS(=O)(=O)c1ccc(CCNC(=O)NC2(C(F)(F)F)Oc3ccccc3O2)cc1 | i | i | i | -5.74* | i | i | i | i | i | i | i
COCc1ccc(CN2CCC(C(=O)Nc3cccc(-c4cccc(Cl)c4)c3)CC2)o1 | i | i | i | i | i | nt | nt | nt | nt | nt | nt
COc1cccc(C2c3c(C)nn(-c4ccc([N+](=O)[O-])cc4)c3N=C3C(=O)Nc4ccccc4N32)c1 (configuration not stated) | i | i | i | -5.71* | i | i | i | i | 53.5%* | i | i
COc1ccc(CCNCc2ccc(OCc3ccc(Cl)nc3)c(OC)c2)cc1OC | i | i | i | -6.05* | i | i | i | i | 72.5%* | 44.5%* | i
CCN(C(=O)Cn1nnc(-c2ccccc2)n1)C1CCS(=O)(=O)C1 (configuration not stated) | i | i | i | i | i | nt | nt | nt | nt | nt | nt
COc1cc(C(=O)NCCC(c2ccccc2)c2ccccc2)cc(OC)c1OC | i | i | i | i | i | nt | nt | nt | nt | nt | nt
CCOc1ccc(NC(=O)N(CCN2CCOCC2)Cc2ccc3c(c2)CCCN3CC)cc1 | i | i | i | i | i | nt | nt | nt | nt | nt | nt
CCN(CC)c1cc(C)c2cc(NC(=O)c3ccccc3F)ccc2n1 | i | i | i | i | i | nt | nt | nt | nt | nt | nt
Cc1nc(CNS(=O)(=O)c2ccc(F)cc2)cs1 | i | i | i | i | i | nt | nt | nt | nt | nt | nt
O=C(NNC(=S)NC(=O)c1ccccc1[N+](=O)[O-])c1ccccc1[N+](=O)[O-] | i | i | i | i | i | nt | nt | nt | nt | nt | nt
O=C(Nc1ccccc1F)Nc1ccccc1Br | i | i | i | i | i | nt | nt | nt | nt | nt | nt
CCS(=O)(=O)c1nn2c(N)c(/C=C3/C=CC(=O)C(OC)=C3)c(=O)nc2s1 | i | i | i | i | i | nt | nt | nt | nt | nt | nt
CCc1ccc(Nc2n[n+](-c3ccccc3)c(-c3ccc(N(CC)CC)cc3)s2)cc1 | i | i | i | i | i | nt | nt | nt | nt | nt | nt
CN1CCN(/N=C/c2nc(-c3ccccc3)n3ccccc23)CC1 | i | i | i | i | i | nt | nt | nt | nt | nt | nt
